From PubChem BioAssay
rRNA inh HTS: inhibitors of bacterial rRNA selective over humanized ribosomes; actives 1.6% (n = 350,000); E. coli WT GFP vs humanized-ribosome RFP mutants, fluorescence, 24 h; stronger effect = lower value; DMSO median 0, no signal -100; GFP signal change (wild-type ribosome), % (concentration not given with the values);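 active = significant combined selectivity score with lowered wild-type GFP, culture density cut under 30%, mutant RFP and density less affected; inactive = any of these conditions unmet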
F508del corr: CFTR F508del correction in bronchial cells; AID 720511; actives 0.36% (n = 350,000); CFBE cells, YFP halide quenching; stimulated with forskolin plus potentiator P3; % fluorescence drop versus neutral controls; activity (quench increase), % at 7.58 µM;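 active = mean added fluorescence quench of at least 8% versus neutral control, with both replicates also reaching 8%; inconclusive = only one of the mean or replicate conditions met; inactive = mean below 8% and not both replicates reaching 8%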;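 note: cells transiently co-express mutant CFTR-F508del with the halide-sensitive YFP; corrector assay measuring rescue of mutant channel to the surface after 24 h compound exposure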
CaV13 ICDI inh: Disruptors of the CACNA1D IQ motif to Ca2+-dependent inactivation inhibitor domain association, primary screening, Förster resonance energy transfer in intact living … | HEK cells, CFP/YFP FRET ICDI-IQ, plate reader, 10 min; percent FRET-ratio fall versus neutral wells | inhibition, % at 12.3 µM | actives 0.098% (n = 340,000);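 active = mean replicate inhibition of at least 30% and at least 1% of replicates passing that level; inconclusive = only one of the two criteria is met; inactive = neither criterion is met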;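 note: 0% = median of the neutral control wells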
Cneo AK release: Cryptococcus neoformans lysis via adenylate kinase release; C. neoformans lysis, adenylate kinase release luminescence, 4 h; normalised: neutral wells 0, clomiphene wells 100; lysis activity, % at 15 µM; actives 0.2% (n = 360,000);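 active = mean lysis activity across replicates of at least 80%, whatever share of replicates individually reach that level; inactive = mean lysis activity below 80%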
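Assay system: Cryptococcus neoformans yeast cells / Dosing: single-point compound dose / Timing: 4 h at 37 °C static, read 1 h later / Measured by: luminescence of released adenylate kinase using an AK detection reagent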
AID977621: wild-type E. coli growth inhibition versus H69 humanized strain – H69 mutant RFP, wild-type GFP, cherry-pick, dose response. shares compounds with rRNA inh HTS. fluorescence, 24 h. activity change, negative = inhibition at 50 µM. 1,900 tested, under 10 active;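 active = Wild-type ribosome reporter drop at least double the humanized mutant ribosome reporter drop, growth loss under a set limit; inconclusive = no clear call, values can overlap the other calls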;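 note: wild-type GFP and H69 mutant RFP strains grown together 50/50 in each well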
AID977628: growth of wild-type and h24-humanized E. coli strains – h24 mutant RFP vs wild-type GFP, cherry-pick, dose response; E. coli WT GFP strain growth, fluorescence, 24 h; activity change, negative = inhibition at 50 µM; AID 977628; 1,900 tested, under 10 active; shares compounds with rRNA inh HTS;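 active = compound lowering the normal-ribosome reporter at least twice as much as the humanized-ribosome reporter, growth loss under a set limit; inconclusive = no clear call, values can overlap the other calls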;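 note: wild-type GFP and h24 humanized RFP strains co-cultured 1 to 1 per well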
An asterisk follows results filed as active; u = inconclusive; x = no result given. A selection: hits, their analogues and other compounds. The true share with any hit is near 1.7%.

SMILES	rRNA inh HTS	F508del corr	CaV13 ICDI inh	Cneo AK release	others
O=C1OCCC1Sc1nc2ccccc2c(=O)n1Cc1ccccc1 (stereo not drawn)	-21*	1	-7	x	AID977628=-15
COCC(=O)N1C[C@H](C)[C@H](OC)CN(C)C(=O)c2cc(NC(=O)c3cnccn3)ccc2OC[C@H]1C	-2	5	x	-4
CN(c1ccccc1)S(=O)(=O)c1cccc(NC(=O)CCNC(=O)c2ccc([N+](=O)[O-])cc2)c1	-17*	-2	-3	2	AID977621=-4.7;AID977628=u
CC(C)NC(=O)Nc1ccc2c(c1)C(=O)N(C)[C@@H]1CC[C@H](CC(=O)NCC3CCCCC3)O[C@H]1CO2	-2	0	x	39
CN1CC(=O)N(CC(=O)N2N=C(c3ccc(Cl)cc3)CC2c2ccco2)C1=O (stereo not drawn)	10	6	-2	-1
Cc1cc(C)cc(NC(=O)Nc2ccc3c(c2)N(C)C(=O)CS3)c1	-2	-4	16	-5
CCOCCCNC(=O)CN1C(=O)/C(=C/c2ccccc2C)Sc2ccccc21	-8	0	-18	0
CCCN1C(=O)/C(=C/C=C2\N(CC)c3ccccc3C2(C)C)SC1=S	x	x	-6	0
C[C@@H]1CN([C@@H](C)CO)C(=O)CCCn2nncc2CO[C@H]1CN(C)C(=O)Nc1cccc(C(F)(F)F)c1	-17*	-2	x	2	AID977628=u
CC1C=Cc2ccccc2N1C(=O)c1ccccc1 (stereo not drawn)	-32*	-3	-8	-2	AID977621=2.5
CC1(C)CC(N2CCN(Cc3ccccc3)CC2)=CC(=[N+]2CCCCC2)C1	-47	-1	-1	0
COc1ccc2c3c(n(C)c2c1)[C@@H](CO)N(Cc1cccc(F)c1)CC31CCN(C)CC1	4	2	x	x
CC(NC(=O)c1c(N)[nH]c(C(=O)c2ccccc2)c1-c1ccccc1Br)c1cccc2ccccc12 (stereo not drawn)	-26*	-1	-5	x	AID977621=4.6;AID977628=-3
CCCN(CC(=O)Nc1ccccc1C)C(=O)c1ccc(S(=O)(=O)N2CCCCCC2)cc1	-2	-3	-6	3
C[C@H]1CN([C@@H](C)CO)C(=O)c2cc(Br)cnc2O[C@@H]1CN(C)C(=O)Nc1ccc(F)cc1	0	x	x	-2
O=S1OC(c2ccccc2)c2cc(Cl)ccc21 (stereo not drawn)	-15*	-1	-4	-2
O=C(CCC(=O)N1CCN(c2ccc(F)cc2)CC1)c1ccc(F)cc1	-20*	-1	-2	x	AID977621=-1.8;AID977628=-12
CN(C)S(=O)(=O)c1cccc(C(=O)Nc2ccc(C(=O)Nc3cccc(S(N)(=O)=O)c3)cc2)c1	-24*	-3	-5	0	AID977628=-8
C[C@@H]1CN([C@H](C)CO)C(=O)c2cc(NC(=O)Nc3ccc(C(F)(F)F)cc3)ccc2O[C@@H](C)CCCCO[C@@H]1CN(C)Cc1ccc(Cl)c(Cl)c1	-6	2	x	4
CCCC#C/C(CCC)=C1\c2ccccc2C(=O)N1c1ccccc1	-16*	6	-6	x	AID977621=-4.9;AID977628=u
C[C@@H]1CN([C@@H](C)CO)C(=O)Cc2cc(NC(=O)Nc3ccc4c(c3)OCO4)ccc2O[C@H]1CN(C)C	-2	0	x	-3
COc1cc(-c2ccc(N3C(c4ccsc4)=Cc4ccc(F)cc4C3c3c[nH]c4ccc(C#N)cc34)cc2)cc(OC)c1OC (stereo not drawn)	-25*	-4	-5	x	AID977621=-5.6;AID977628=-2.1
COc1ccc(CNC(=S)Nc2ccccc2)cc1Cl	-21	1	-7	28
CC(C)(C)N(Cc1ccccc1)C(=O)COC(=O)Cn1cnc2ccccc2c1=O	-32*	0	-15	x	AID977621=-1.2;AID977628=-2.9
C[C@@H]1CCCCO[C@@H](CN(C)C)[C@H](C)CN([C@@H](C)CO)C(=O)c2cc(NC(=O)Nc3cccc4ccccc34)ccc2O1	3	-4	x	2	AID977621=-5.2;AID977628=6.2
SMILES	rRNA inh HTS	F508del corr	CaV13 ICDI inh	Cneo AK release	others
CCOC(=O)c1cc(C)nc(N2CCCCC2)c1C#N	-21*	0	-13	x	AID977621=1.3
COc1cccc(-c2cn(CC[C@@H]3CC[C@@H](NS(=O)(=O)Cc4ccccc4)[C@@H](CO)O3)nn2)c1	1	-4	x	18
CCCNC(=O)N(C)C[C@H]1Oc2ncc(C3=CCCC3)cc2C(=O)N([C@H](C)CO)C[C@@H]1C	1	1	x	-3
O=C(Nc1ccc2c(c1)[C@H]1C[C@@H](CC(=O)N3CCOCC3)O[C@H](CO)[C@H]1O2)C1CCC1	1	0	x	0
CC(C)(C)N(Cc1ccccc1)C(=O)COC(=O)Cn1[nH]c(=O)c2ccccc2c1=O	-4	-4	-10	1
S=C(NCc1ccccc1)NCc1ccc(Cl)cc1	-49	0	-6	19
CN(Cc1nnc(-c2ccc(F)cc2)o1)c1ccccc1	-26*	1	-7	-2	AID977621=-7.6;AID977628=-7
CN(c1ccc(C(=O)NCc2cccs2)cc1)S(=O)(=O)c1ccccc1	-18*	-6	5	x	AID977621=-5.3;AID977628=-4.9
CN(C)C(=O)c1cccc(-c2ccc([C@@H]3[C@H]4CN(C(=O)C5CCC5)CCCCN4[C@H]3CO)cc2)c1	2	-4	x	2
COc1ccc([C@@H]2CC=C(C(=O)O)[C@H](c3ccc(C)cc3)N2S(=O)(=O)c2ccc(C)cc2)cc1OC	1	0	-6	5
O=S(=O)(NC1c2cccc3cccc(c23)C1Sc1ncccn1)c1ccccc1 (stereo not drawn)	-24*	x	-14	x	AID977621=-7.5;AID977628=u
CCSc1nc2ccccc2c(=O)n1CCc1ccc(OC)c(OC)c1	-33*	0	-4	-3	AID977628=u
CCCC#Cc1cnc2c(c1)C(=O)N([C@@H](C)CO)C[C@@H](C)[C@@H](CN(C)C(=O)Cc1ccncc1)O2	2	0	x	-7
Cc1ccc(/C=C2\CCC(C3CCCC3)C2=O)cc1 (stereo not drawn)	x	1	-3	-4
O=C(c1cccnc1)N1CC(=O)N2[C@H](C1)[C@@H](c1ccc(/C=C/c3ccccc3)cc1)[C@@H]2CO	-2	-4	x	x
CC(C)NC(=O)Nc1ccc2c(c1)C(=O)N([C@@H](C)CO)C[C@@H](C)[C@@H](CN(C)C(=O)NC(C)C)O2	0	-2	x	48
C[C@H]1CN([C@@H](C)CO)C(=O)c2cc(C#CCN(C)C)cnc2O[C@H]1CN(C)C(=O)c1ccc2c(c1)OCO2	4	0	x	2
Cc1noc(C)c1NC(=O)Nc1ccc2c(c1)C(=O)N([C@@H](C)CO)C[C@@H](C)[C@H](CN(C)C(=O)Nc1ccc3c(c1)OCO3)OCCCC[C@@H](C)O2	1	0	x	4	AID977621=u;AID977628=13
O=[N+]([O-])c1cncc([N+](=O)[O-])c1Nc1cccc(O)c1	-26*	0	-3	-2	AID977628=-11
COc1ccccc1N(C)S(=O)(=O)c1ccc(C(=O)NC(C)c2ccccc2)cc1 (stereo not drawn)	-18*	-3	-6	-4	AID977628=u
COc1ccc(C(CC(=O)c2ccc(O)cc2)S(=O)(=O)c2ccc(C)cc2)cc1 (stereo not drawn)	-24*	-2	-7	-3	AID977621=-0.51;AID977628=-11
CCN(C(=O)c1ccnc(C(C)(C)C)c1)c1ccccc1	-34*	-2	-7	x	AID977628=u
O=C1CCCc2c1nc(-c1ccc([N+](=O)[O-])cc1)n2O	-18*	1	-4	x	AID977621=u;AID977628=u
